This is an account of results in ChEMBL document CHEMBL1782043, “Synthesis and antileishmanial activity of novel 5-(5-nitrofuran-2-y1)-1,3,4-thiadiazoles with piperazinyl-linked benzamidine substituents” (Eur J Med Chem, 2011).

The source made the active and inactive calls. No cut-off for these calls is given here. Some results are limits rather than exact numbers.

In data set [1] the test system is Leishmania major. Kind of data set: Antileishmanial activity against promastigotes form of Leishmania major MRHO/IR/75/ER after 24 hrs by MTT assay. Type of data set: functional, organism-based. In a few lines:
(§1)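 Log-phase promastigotes (2 × 10⁶/mL) were used, from a strain passaged in BALB/c mice. They were incubated with serial drug dilutions in phenol red-free RPMI 1640 with 10% FBS, 2 mM glutamine and antibiotics, pH ~7.2, at 25 °C for 24, 48 or 72 h. MTT (0.5 mg/mL) was then added for 4 h at 37 °C. Cells were pelleted and dissolved in DMSO, with absorbance read at 492 nm. Controls received medium plus DMSO. At least two independent experiments were run in triplicate. IC50 came from linear regression, as mean ± SD.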

For data set [2], the system named is Leishmania major. Description: Antileishmanial activity against promastigotes form of Leishmania major MRHO/IR/75/ER after 48 hrs by MTT assay. Format: functional, organism-based. Put shortly:
as §1
(Tetrazolium assays rely on reduction of a dye to a coloured formazan, in cell work by metabolically active cells.)

The test system of data set [3] is Leishmania major. Kind of data set: Antileishmanial activity against promastigotes form of Leishmania major MRHO/IR/75/ER after 72 hrs by MTT assay. Type of data set: functional, organism-based. In a few lines: as §1
A short description of data set [4]: Cytotoxicity against mouse peritoneal macrophages after 24 hrs by MTT assay. Type of data set: cell-based, Peritoneal macrophage cell. Put shortly: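 Peritoneal macrophages were seeded at 2 × 10⁵ cells/well and allowed to adhere. Medium was then replaced with a range of compound concentrations for 24 h at 37 °C in humidified 5% CO₂. Viability was read by MTT colorimetry. Two independent experiments were run in triplicate, and CC50 was obtained by linear regression.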

A short description of data set [5]: Selectivity index, ratio of CC50 for mouse peritoneal macrophages to IC50 for promastigotes form of Leishmania major MRHO/IR/75/ER after 24 hrs by MTT assay. Type of data set: functional.
The test system of data set [6] is Leishmania major. Kind of data set: Antileishmanial activity against amastigotes form of Leishmania major MRHO/IR/75/ER infected in mouse peritoneal macrophage assessed as decrease in number of amastigotes per macrophage after 24 hrs. Format: functional, organism-based. Put shortly: (§2)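 Mouse peritoneal macrophages (1 × 10⁶/well) were grown on glass coverslips in RPMI 1640 with 10% heat-inactivated FBS, 2 mM glutamine, penicillin and streptomycin. Non-adherent cells were washed off after 1 h. Stationary-phase promastigotes (2 × 10⁶/well, 3 per macrophage) were added for 2 h at 37 °C under CO₂. Free parasites were washed away, then drug medium was added for 24 h. Cells were methanol-fixed and Giemsa-stained, with 100 cells counted per well. Infectivity index = % infected macrophages × mean parasites per infected cell. Two experiment sets were run.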

Data set [7] concerns Leishmania major. Kind of data set: Antileishmanial activity against amastigotes form of Leishmania major MRHO/IR/75/ER infected in mouse peritoneal macrophage assessed as decrease in macrophage infectivity after 24 hrs. Type of data set: functional, organism-based. In a few lines: as §2
Data set [8] concerns Leishmania major. Kind of data set: Antileishmanial activity against amastigotes form of Leishmania major MRHO/IR/75/ER infected in mouse peritoneal macrophage assessed as decrease in infectivity index after 24 hrs. Type of data set: functional, organism-based. In a few lines:
as §2

`CCCNC(=N)c1ccc(N2CCN(c3nnc(-c4ccc([N+](=O)[O-])o4)s3)CC2)cc1.Cl`: the IC50 in the data set with Leishmania major [1] turned out to be 10 µM; with Leishmania major [2] it was 5 µM; in the data set with Leishmania major [3], 0.08 µM. Further, it took 785 µM to reach half-maximal cytotoxicity in data set [4] (CC50 at 24 h). For the same molecule, in data set [5], the “Ratio CC50/IC50” value turned out to be 78.5. The result in the data set with Leishmania major [6], with Leishmania major [7] and in the data set on Leishmania major [8] was Active.

With `CCCCNC(=N)c1ccc(N2CCN(c3nnc(-c4ccc([N+](=O)[O-])o4)s3)CC2)cc1.Cl`, the IC50 in the data set with Leishmania major [1] was found to be 11 µM; in the data set with Leishmania major [2], 4 µM; in the data set on Leishmania major [3], 0.2 µM. Further, the CC50 at 24 h in data set [4] was 123 µM. Moreover, the “Ratio CC50/IC50” value in data set [5] came to 11.18.

Consider `CCNC(=N)c1ccc(N2CCN(c3nnc(-c4ccc([N+](=O)[O-])o4)s3)CC2)cc1.Cl`, for which the IC50 in the data set on Leishmania major [1] turned out to be 33 µM; with Leishmania major [2], 26 µM; in the data set with Leishmania major [3], 16 µM. In addition, in data set [4], the CC50 at 24 h came out at 337 µM. The “Ratio CC50/IC50” value in data set [5] is given as 10.21. The outcome in the data set on Leishmania major [6], in the data set on Leishmania major [7] and in the data set with Leishmania major [8] was Active.

`O=[N+]([O-])c1ccc(-c2nnc(N3CCN(c4ccc(C5=NCCN5)cc4)CC3)s2)o1` had an IC50 in the data set on Leishmania major [1] of more than 200 µM.

For the molecule `Cl.N=C(N)c1ccc(N2CCN(c3nnc(-c4ccc([N+](=O)[O-])o4)s3)CC2)cc1`, the IC50 in the data set with Leishmania major [1] was 111 µM; in the data set with Leishmania major [2] it was 111 µM; in the data set with Leishmania major [3], 26 µM. The molecule also showed a CC50 at 24 h in data set [4] of 342 µM. In data set [5], the “Ratio CC50/IC50” value is 3.08.

On to `N#Cc1ccc(N2CCN(c3nnc(-c4ccc([N+](=O)[O-])o4)s3)CC2)cc1`, for which the IC50 in the data set on Leishmania major [1] is 104 µM; in the data set on Leishmania major [2] it was 86 µM; in the data set on Leishmania major [3], 32 µM. The CC50 at 24 h in data set [4] was determined as 159 µM. Besides, in data set [5], the “Ratio CC50/IC50” value is 1.53. The outcome in the data set with Leishmania major [6], in the data set on Leishmania major [7] and in the data set on Leishmania major [8] was Active.

`O=[N+]([O-])c1ccc(-c2nnc(N3CCN(c4ccc(C5=NCCCN5)cc4)CC3)s2)o1` gave an IC50 in the data set with Leishmania major [1] of more than 200 µM.

In the case of `CCOC(=N)c1ccc(N2CCN(c3nnc(-c4ccc([N+](=O)[O-])o4)s3)CC2)cc1`, the IC50 came out at 48 µM with Leishmania major [1], 46 µM in the data set with Leishmania major [2] and 26 µM in the data set on Leishmania major [3]. Further, the outcome in the data set with Leishmania major [6], with Leishmania major [7] and in the data set on Leishmania major [8] was Active.

As for `CNC(=N)c1ccc(N2CCN(c3nnc(-c4ccc([N+](=O)[O-])o4)s3)CC2)cc1.Cl`, the IC50 was 23 µM in the data set on Leishmania major [1], 22 µM in the data set on Leishmania major [2] and 21 µM in the data set on Leishmania major [3]. The CC50 at 24 h in data set [4] was determined as 223 µM. For the same molecule, the “Ratio CC50/IC50” value in data set [5] is 9.69. The result in the data set on Leishmania major [6], with Leishmania major [7] and with Leishmania major [8] was Active.

Regarding `COc1ccc(CNC(=N)c2ccc(N3CCN(c4nnc(-c5ccc([N+](=O)[O-])o5)s4)CC3)cc2)cc1.Cl`, the IC50 stood at 80 µM with Leishmania major [1], 76 µM in the data set with Leishmania major [2] and 2 µM with Leishmania major [3]. For the same molecule, in data set [4], the midpoint of cytotoxicity, the CC50 at 24 h, lay at 69 µM. Moreover, the “Ratio CC50/IC50” value in data set [5] worked out at 0.86. Also, the outcome with Leishmania major [6], in the data set with Leishmania major [7] and with Leishmania major [8] was Active.

`Cl.N=C(NCC1CCCO1)c1ccc(N2CCN(c3nnc(-c4ccc([N+](=O)[O-])o4)s3)CC2)cc1` (centres undefined): the figures for the IC50 in the data set with Leishmania major [1], in the data set with Leishmania major [2] and with Leishmania major [3] were 95 µM, 88 µM and 5 µM, respectively. Moreover, the midpoint of cytotoxicity in data set [4], the CC50 at 24 h, lay at 921 µM. Further, in data set [5], the “Ratio CC50/IC50” value is on record as 9.69.

Consider `Cl.N=C(NCc1ccccc1)c1ccc(N2CCN(c3nnc(-c4ccc([N+](=O)[O-])o4)s3)CC2)cc1`, for which the IC50 worked out at 9 µM in the data set with Leishmania major [1], 1.9 µM with Leishmania major [2] and 0.4 µM in the data set with Leishmania major [3]. The midpoint of cytotoxicity in data set [4], the CC50 at 24 h, lay at 546 µM. Besides, in data set [5], the “Ratio CC50/IC50” value is 60.77. Further, the result in the data set on Leishmania major [6], in the data set with Leishmania major [7] and in the data set with Leishmania major [8] was Active.

Consider `Cl.N=C(c1ccc(N2CCN(c3nnc(-c4ccc([N+](=O)[O-])o4)s3)CC2)cc1)N1CCOCC1`, for which the IC50 with Leishmania major [1] was 93 µM; in the data set on Leishmania major [2], 88 µM; in the data set on Leishmania major [3], 4 µM. This molecule also returned a CC50 at 24 h in data set [4] of 55 µM. Moreover, the “Ratio CC50/IC50” value in data set [5] is recorded as 0.59.

`CCC(C)NC(=N)c1ccc(N2CCN(c3nnc(-c4ccc([N+](=O)[O-])o4)s3)CC2)cc1.Cl` (centres undefined): the values for the IC50 in the data set with Leishmania major [1], in the data set with Leishmania major [2] and in the data set with Leishmania major [3] were 33 µM, 18 µM and 13 µM, respectively. In addition, half-maximal cytotoxicity in data set [4] (CC50 at 24 h) was put at 770 µM. Moreover, in data set [5], the “Ratio CC50/IC50” value is on record as 23.33. Further, the outcome in the data set with Leishmania major [6], with Leishmania major [7] and in the data set with Leishmania major [8] was Active.

In general, IC50 refers to the point on the concentration scale where inhibition reaches its midpoint. High values mean lower potency, low ones higher potency. For orientation: CC50 means the concentration at which the toxic effect on the cells reaches its halfway point. Low values mean greater toxicity to the cells, high ones lower toxicity to the cells.
